# Screening results from PubChem BioAssay.
# In the library only some 2% were active in any assay of this set; here they are far more common.
# HNF4A DNA FP: change in binding of human HNF4 alpha to DNA | P41235 | HNF4a-FITC DNA binding, fluorescence polarization, 1 h | activity change, % at 10 µM | 0.3% of 360,000 active; in the data active = activity change above about 30%, passing the limit was not always enough
# SENP1 FRET inh: inhibitors of human SENP1 SUMO protease catalytic domain; Q9P0U3; recombinant SENP1 catalytic domain, CyPet-SUMO1-YPet FRET cleavage; inhibition, % at 10 µM; 0.21% of 360,000 active;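 active = inhibition at least 30% at 10 µM, raw YFP signal under a set limit, fluorescence ratio 0.5 to 1.5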;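 also: 0% = enzyme with DMSO and 100% = no enzyme wells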
#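 Compound: 10 µM single point, 0.5% DMSO; Test system: hSENP1 catalytic domain, recombinant; Timing: 50 min reaction at room temperature; Technique: FRET, CFP and YFP emission; Control set: no-enzyme wells low, DMSO-plus-enzyme wells high control.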
# ATG4B inh: blocks human ATG4B protease cleavage of LC3 substrate; Q9Y4P1; ATG4B cleavage of LC3-PLA2, NBD-HPC fluorescence, 1 h; inhibition, % at 8.33 µM; 0.51% of 340,000 active; in the data active = inhibition above about 40%
# Target sequence (Q9Y4P1 whole entry, looked up): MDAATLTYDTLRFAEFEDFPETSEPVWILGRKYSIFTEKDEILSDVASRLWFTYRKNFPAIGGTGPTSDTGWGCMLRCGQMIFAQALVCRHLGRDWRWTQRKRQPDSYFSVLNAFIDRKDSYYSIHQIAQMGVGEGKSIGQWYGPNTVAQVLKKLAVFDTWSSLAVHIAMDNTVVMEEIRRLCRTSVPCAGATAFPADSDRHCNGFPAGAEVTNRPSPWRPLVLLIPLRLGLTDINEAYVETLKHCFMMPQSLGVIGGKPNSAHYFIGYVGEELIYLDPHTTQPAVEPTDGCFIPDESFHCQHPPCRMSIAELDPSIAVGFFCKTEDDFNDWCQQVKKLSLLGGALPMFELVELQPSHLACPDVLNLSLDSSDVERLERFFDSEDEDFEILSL
# CSN inh: inhibitors of human CSN-mediated cullin deneddylation; inhibition, % at 12.5 µM; AID 651999; 0.38% of 360,000 active; Purified CSN, SCF-Nedd8-OG deneddylation, fluorescence polarization; Q92905;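 active = pattern-corrected inhibition above about 35%, with an unprinted fluorescence ratio check between 0.5 and 1.5, limit read from the data, passing the limit was not always enough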;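 also: 0% = enzyme with substrate and 100% = substrate without enzyme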
#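 Assay system: purified human Csn5 enzyme expressed in HEK293T cells; Input: 0.24 nM Csn5 enzyme, final concentration; Reagent: 10 nM SCFSkp2-Nedd8OG; Compound dosing: 12.5 µM single point; Times: reaction 90 min, room temperature; Technique: fluorescence polarization readout.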
# TPT1 inh: inhibitors of Candida albicans tRNA 2'-phosphotransferase TPT1 | inhibition, % at 5 µM | recombinant caTPT1, FP RNA substrate dephosphorylation | AID 1962 | 0.81% of 300,000 active;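 active = inhibition above the mean of all tested compounds plus 3 SD, set per screening campaign, cut at about 24% in these data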;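 also: plate controls were DMSO alone for no effect and ferristatin control at 100 nM for full effect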
# Rpn11 inh: blocks the human proteasome subunit Rpn11. O00487. human 26S proteasome, Ub4-pepOG fluorescence polarization; 20S core pre-blocked with epoxomicin. inhibition, % at 20 µM. 0.59% of 360,000 active. AID 588493;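 active = inhibition at 20 µM, scaled to each plate's controls, above about 33%, limit read from the data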
# TPT1 inh confirm: TPT1 (C. albicans) inhibition, confirmation; shares compounds with TPT1 inh; recombinant caTPT1, fluorescence polarization, RNase T1 coupled; inhibition, % at 5 µM; 74% of 2,400 active; AID 2149;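 active = inhibition above the primary screen limit, the mean inhibition of all tested compounds plus 3 SD, cut at about 25% in these data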
# RNase T1 counter: RNase T1 inhibition in TPT1 counter-screen; RNase T1 cleavage, fluorescence polarization, 1536-well; inhibition, % at 5 µM; 83% of 2,400 active; shares compounds with TPT1 inh; AID 2153;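 active = inhibition above the solvent-only control well mean plus 3 SD, limit set per screening run, cut at about 23% in these data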;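 also: plate controls were DMSO wells with enzyme for no effect and wells without RNase T1 for full effect; inhibitors block cleavage so intact labeled substrate keeps polarization high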
# Target sequence (P00651 whole entry, looked up): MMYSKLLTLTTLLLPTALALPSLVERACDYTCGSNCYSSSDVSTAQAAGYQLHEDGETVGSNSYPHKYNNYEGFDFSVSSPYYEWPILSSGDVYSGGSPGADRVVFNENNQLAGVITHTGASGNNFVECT
# * = called active by the depositor; . = not tested or not shown; + = active, no number.
SMILES,HNF4A DNA FP,SENP1 FRET inh,ATG4B inh,CSN inh,TPT1 inh,Rpn11 inh,TPT1 inh confirm,RNase T1 counter
O=c1c2c3c(sc2ncn1Cc1ccc(F)cc1)CCC3,11,-32,-6,4,27*,-2,26*,34*
CCOC(=O)Cn1nnc(-c2ccccc2)n1,0,2,-12,1,1,-2,.,.
O=C1CC(=O)N(CCNc2ncc(C(F)(F)F)cc2Cl)C(=O)N1,17,-6,10,79,38*,19,23,39*
C=CCn1c(=O)/c(=C/c2ccc(O)cc2)s/c1=C(/C#N)c1nnc2n1CCCCC2,80*,-21,-8,97*,118*,.,119*,116*
CN1Cc2sc(NC(=S)NC(=O)c3ccccc3)c(C#N)c2CC1(C)C,.,.,-16,.,97*,.,85*,90*
N#C/C(=C/c1ccc(N2CCCCC2)o1)C(=O)Nc1ccc(Cl)cc1,118,-24,8,100,187*,.,192*,174*
CCC(=O)N(C)C[C@H]1Oc2cc(-c3cccnc3)ccc2S(=O)(=O)N([C@H](C)CO)C[C@H]1C,0,2,.,-1,.,-6,.,.
Cc1ccc(C(=O)N/C(=C\c2ccco2)C(=O)NCCN2CCOCC2)cc1C,0,-2,-3,2,-1,-6,.,.
CC(NC(=O)/C(=C/c1cccc([N+](=O)[O-])c1)NC(=O)c1ccco1)C(=O)O (stereo not given),-1,-1,-5,-2,130*,2,3,8
CC(=O)Nc1ccc(/C=C2/Sc3ccccc3C2=O)cc1,1,-23,-1,5,44*,14,43*,51*
Cc1ccc(N=C2NC(=O)CS2)cc1,3,-6,-2,7,2,3,.,.
Cn1cc(/C=C/C(=O)c2ccccc2)c2ccccc21,16,-38,4,1,34*,31,38*,45*
Cn1cnnc1SCC(=O)Nc1ccccc1,1,3,4,-5,-1,-4,.,.
COc1ccc(NS(=O)(=O)c2ccc(C)c(NC(=O)NC3CCCCC3)c2)cc1,0,0,5,-1,-2,2,.,.
CCCNC(=O)C1(C)CCN(C(=O)c2cc(F)cc(F)c2)C1 (stereo not given),0,4,.,-9,.,-7,.,.
FC(F)(F)c1cccc(NC(=S)NCc2ccccn2)c1,-1,-4,0,-15,0,0,.,.
Cc1ccsc1C1NC(=O)c2c(sc3c2CCN(C)C3)N1 (stereo not given),16,-30,-9,18,61*,27,56*,65*
Cc1ccc2c(c1)CCCN2C(=O)c1cc(C)on1,-6,0,3,5,-1,4,.,.
CCN1C(=O)c2cccc3c(NC(=O)c4ccc5c(c4)OCCO5)ccc1c23,60*,2,-13,20,47*,.,65*,72*
CCOC(=O)c1c(NC(=O)C(F)(OC)C(F)(F)F)sc2c1CCN(C)C2 (stereo not given),10,-26,-2,10,12,15,.,.
CCN(CC)c1ccc(C=C2C(=O)OC3(CCCC3)OC2=O)cc1,0,-1,1,10,29*,28,140*,142*
O=C(Cc1cccc(NC(=O)C2CCN(C(=O)C3CC3)CC2)c1)Nc1cccc(C(=O)N2CCCCC2)c1,-3,-1,0,-9,.,-3,.,.
COc1ccc(C(=O)Cn2nnc(-c3ccccc3NC(=O)C3CCCCC3)n2)cc1,8,-92,16,7,30*,16,43*,54*
COc1cc(OC)c(NC(=O)C2CC(=O)N(c3ccc4c(c3)OCCO4)C2)cc1Cl (stereo not given),0,2,-6,1,-4,-3,.,.
NS(=O)(=O)c1cc2c(cc1Cl)NC(Cc1ccccc1)NS2(=O)=O (stereo not given),6,2,-5,6,43*,1,5,12
SMILES,HNF4A DNA FP,SENP1 FRET inh,ATG4B inh,CSN inh,TPT1 inh,Rpn11 inh,TPT1 inh confirm,RNase T1 counter
Nc1nc(-c2ccccc2)c(-c2ccc([N+](=O)[O-])cc2)s1,13,32,-4,2,40*,20,51*,69*
CNC(=O)c1c(NC(=O)c2ccc(S(=O)(=O)N3CCCC3)cc2)sc2c1CCN(C(C)C)C2,.,.,.,.,148*,.,153*,145*
CCC(C)N1C(=O)/C(=C/c2c(NCCCOC(C)C)nc3c(C)cccn3c2=O)SC1=S (stereo not given),2,27,3,-78,151*,7,165*,156*
C[C@H]1CN([C@@H](C)CO)C(=O)CCCn2nncc2CO[C@@H]1CN(C)C(=O)c1ccncc1,1,-1,.,5,.,-4,.,.
CC(C)N1CCc2c(sc(NC(=O)c3ccc(S(=O)(=O)N4CCOCC4)cc3)c2C(N)=O)C1,0,-31,-2,9,36*,16,43*,56*
Cc1ccc(N=Cc2nc(/C=C/c3cccc([N+](=O)[O-])c3)oc2O)cc1,7,-27,-2,1,28*,8,39*,51*
COc1cccc(NC(=O)Nc2cc(C)on2)c1,-8,2,7,2,-1,3,.,.
C#CCN(C(=O)C1CCC(=O)N(CCc2cccc(F)c2)C1)C1CCCCC1 (stereo not given),4,0,.,2,.,14,.,.
COc1ccc(/C=C/c2cc[n+](C(=O)Cc3ccccc3)cc2)cc1,4,-36,-6,6,26*,21,7,8
CC(O)(P(=O)(O)O)P(=O)(O)O,-2,4,12,-1,.,-2,.,.
CCOC(=O)/C(=C/C=C1\Sc2cc(OCC)c(OCC)cc2N1CC)C(C)=O,-104,-25,-46,-66,+,.,149*,142*
S=C(Nc1ccc2nsnc2c1)NC1CCCCC1,-5,-28,5,9,-7,-8,.,.
Oc1c(C=NCc2ccc(F)cc2)[nH]c2ccc(Br)c(Cl)c12,.,.,.,.,54*,.,97*,104*
CC1(C(=O)Nc2cccc(OC(F)(F)F)c2)Cc2c(-c3ccc4c(c3)OCO4)ccnc2O1 (stereo not given),0,2,.,-8,.,-6,.,.
CCN(CC)c1ccc(/C=N/Nc2nc3ccccc3[nH]2)c(O)c1,2,-22,8,0,34*,29,17,21
